Rows were chosen to be rich in hits. Some 2% of all compounds tested hit in one or more screens of this group.
CHRM5 agonist: agonists of human muscarinic M5 receptor (CHRM5). AID 624037. CHO-K1 hM5 cells, Fluo-8 calcium fluorescence; 0% DMSO wells, 100% maximal acetylcholine response. activation, % at 3 µM. 360,000 tested, 0.19% active. P08912;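 active = activation above the run's mean over test compounds plus 3 SD, cut at about 23% in these data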;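 also: signal is peak over basal fluorescence ratio across the kinetic read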
CHRM1 PAM: human CHRM1 positive allosteric modulation. P11229. CHO-K1 hM1, Fluo-8 calcium fluorescence, ACh EC20; 0% = ACh EC20, 100% = maximal ACh. activation, % at 3 µM. 360,000 tested, 0.088% active; in the data active = activation above about 19%, passing the limit was not always enough
Target sequence (P11229 whole entry, looked up): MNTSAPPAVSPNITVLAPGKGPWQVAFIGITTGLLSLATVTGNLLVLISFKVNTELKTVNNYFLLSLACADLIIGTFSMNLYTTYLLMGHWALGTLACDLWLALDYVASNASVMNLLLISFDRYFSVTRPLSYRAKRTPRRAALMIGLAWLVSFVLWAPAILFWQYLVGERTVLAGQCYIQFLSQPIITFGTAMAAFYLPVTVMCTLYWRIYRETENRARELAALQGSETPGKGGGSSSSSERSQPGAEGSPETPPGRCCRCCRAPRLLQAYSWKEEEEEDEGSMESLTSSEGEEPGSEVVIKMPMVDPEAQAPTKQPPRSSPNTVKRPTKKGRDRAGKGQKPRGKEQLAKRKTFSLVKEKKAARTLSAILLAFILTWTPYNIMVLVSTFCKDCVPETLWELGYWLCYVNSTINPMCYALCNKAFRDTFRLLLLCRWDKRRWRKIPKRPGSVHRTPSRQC
M1 ag: human M1 muscarinic receptor agonism. P11229. CHO-K1 hM1, Fluo-8 calcium fluorescence, agonist mode; 0% DMSO, 100% acetylcholine EC100. activation, % at 3 µM. 360,000 tested, 0.33% active. AID 588814;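 active = activation above the run's mean compound activation plus 3 SD, cut at about 16% in these data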;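 also: peak over basal fluorescence ratio within a 140 s kinetic read after compound addition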
CHRM5 PAM: CHRM5 positive allosteric modulation. P08912. activation, % at 3 µM. AID 624038. 360,000 tested, 0.3% active. CHO-K1 hM5, Fluo-8 calcium, ACh EC20 PAM; 0% = ACh EC20, 100% = ACh EC100;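 active = activation above the run cutoff, the mean activation of all test compounds plus 3 SD, cut at about 18% in these data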
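Assay system: CHO-K1 hM5 cells. Also added: acetylcholine at EC20 concentration, added after compound. Dosing: 3 µM, single dose. Times: compound preincubation 140 s before EC20 acetylcholine addition. Signal: Fluo-8 calcium fluorescence. Measure: % activation relative to EC20 and EC100 ACh responses. Repeats: singlicate, one well per test compound.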
M1 antag: antagonists of human M1 muscarinic receptor. P11229. CHO-K1 hM1, Fluo-8 calcium fluorescence, ACh EC80 antagonist. inhibition, % at 3 µM. 360,000 tested, 1.3% active. AID 588852;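 active = percent inhibition above its own plate's cutoff, namely the mean of that plate's compound wells plus 3 SD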;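 also: peak over basal fluorescence ratio during 140 s after agonist addition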
CHRM5 antagonist: CHRM5 antagonism in calcium assay; CHO-hM5 cells, Fluo-8 calcium fluorescence, ACh EC80; inhibition, % at 3 µM; 360,000 tested, 0.59% active;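 active = inhibition above a per-plate cutoff, the mean of that plate's test compounds plus 3 SD, cut at about 27% in these data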
Numbers stand for hits.

Results for COc1ccccc1-c1ccc(/C=C2\C=CC(=O)O2)o1 ?
CHRM5 agonist: 70; CHRM1 PAM: inactive; M1 ag: 27; CHRM5 PAM: inactive; M1 antag: inactive; CHRM5 antagonist: 27

What do the screens show for `COc1cc(CC(=O)N2c3ccccc3N=C(c3ccccc3)C2C(=O)NCc2ccccc2)cc(OC)c1` (centres undefined)?
CHRM5 agonist: inactive; CHRM5 PAM: inactive; CHRM5 antagonist: inactive

How did COc1ccc(C(=O)OCCc2sc[n+](CC(=O)c3ccccc3)c2C)cc1 do in these assays?
CHRM5 agonist: inactive; CHRM1 PAM: inactive; M1 ag: inactive; CHRM5 PAM: inactive; M1 antag: 69; CHRM5 antagonist: inactive

Results for CCn1cc(C(=O)NCCCN2CCC(C)CC2)c(=O)c2cc(S(=O)(=O)N(C)C3CCCCC3)ccc21 ?
CHRM5 agonist: inactive; CHRM1 PAM: inactive; M1 ag: inactive; CHRM5 PAM: inactive; M1 antag: 38; CHRM5 antagonist: inactive

How did CSCCC(NC(=O)COc1ccccc1)C(=O)NCC(C)(C)N1CCOCC1 (centres undefined) do in these assays?
CHRM5 agonist: inactive; CHRM1 PAM: inactive; M1 ag: inactive; CHRM5 PAM: inactive; M1 antag: inactive; CHRM5 antagonist: inactive

What do the screens show for `O=C(Nc1ccc(C(=O)O)cc1)/C(=C\c1ccc2c(c1)OCO2)NC(=O)c1ccccc1Cl`?
CHRM5 agonist: inactive; CHRM1 PAM: inactive; M1 ag: inactive; CHRM5 PAM: inactive; M1 antag: inactive; CHRM5 antagonist: inactive

Results for O=C(N/N=C/c1ccccc1)c1ccc(NC(=O)c2ccc(F)cc2)cc1 ?
CHRM5 agonist: inactive; CHRM1 PAM: inactive; M1 ag: inactive; CHRM5 PAM: 20.1; M1 antag: inactive; CHRM5 antagonist: inactive

What do the screens show for `O=C(O)c1cccc(-n2sc3ccccc3c2=O)c1`?
CHRM5 agonist: inactive; CHRM1 PAM: inactive; M1 ag: inactive; CHRM5 PAM: inactive; M1 antag: inactive; CHRM5 antagonist: inactive

What do the screens show for `COCCN1C(=O)CSCC1(C)C(=O)NC(C)C` (centres undefined)?
CHRM5 agonist: inactive; CHRM5 PAM: inactive; CHRM5 antagonist: inactive

What do the screens show for `O=C(c1ccc(-c2cc(Cl)ccc2Cl)o1)N1CCOCC1`?
CHRM5 agonist: inactive; CHRM1 PAM: inactive; M1 ag: inactive; CHRM5 PAM: 19; M1 antag: inactive; CHRM5 antagonist: inactive

Results for CCN1CCN(c2ccc(NC(=O)c3ccc(Cl)c(S(=O)(=O)N4CCCC4)c3)cc2)CC1 ?
CHRM5 agonist: inactive; CHRM1 PAM: inactive; M1 ag: inactive; CHRM5 PAM: inactive; M1 antag: 99; CHRM5 antagonist: 56

What do the screens show for `O=C(Nc1ccc(-c2noc(CCc3ccccc3)n2)cc1)c1cccnc1`?
CHRM5 agonist: inactive; CHRM1 PAM: inactive; M1 ag: inactive; CHRM5 PAM: inactive; M1 antag: 26; CHRM5 antagonist: inactive

Results for CCOC(=O)c1[nH]c2ccc(OC)cc2c1C ?
CHRM5 agonist: inactive; CHRM1 PAM: inactive; M1 ag: inactive; CHRM5 PAM: inactive; M1 antag: inactive; CHRM5 antagonist: 31.8

Results for O=C(O)CSc1nnc(CSc2nc3ccccc3s2)n1-c1ccccc1 ?
CHRM5 agonist: inactive; CHRM1 PAM: inactive; M1 ag: inactive; CHRM5 PAM: 20; M1 antag: inactive; CHRM5 antagonist: inactive

How did CN(C)CCN1CCN(C2CN(CCc3ccccc3)S(=O)(=O)C2)CC1 (centres undefined) do in these assays?
CHRM5 agonist: inactive; CHRM1 PAM: inactive; M1 ag: inactive; CHRM5 PAM: inactive; M1 antag: inactive; CHRM5 antagonist: inactive

How did O=C(Nc1ccccc1N1CCOCC1)c1cc(-c2ccco2)nc2ccccc12 do in these assays?
CHRM5 agonist: inactive; CHRM1 PAM: inactive; M1 ag: inactive; CHRM5 PAM: inactive; M1 antag: 38; CHRM5 antagonist: inactive

What do the screens show for `COCCOc1nc2ccccc2nc1C`?
CHRM5 agonist: inactive; CHRM1 PAM: inactive; M1 ag: inactive; CHRM5 PAM: 30; M1 antag: inactive; CHRM5 antagonist: inactive

How did C#Cc1ccc(CN2CCC(Oc3ccc(C(=O)NCc4ccccn4)cc3)CC2)cc1 do in these assays?
CHRM5 agonist: inactive; CHRM1 PAM: inactive; M1 ag: inactive; CHRM5 PAM: inactive; M1 antag: 78.3; CHRM5 antagonist: inactive

What do the screens show for `O=C(c1ccccc1)c1ccc(OCCCN2CCCC2)cc1`?
CHRM5 agonist: inactive; CHRM1 PAM: inactive; M1 ag: inactive; CHRM5 PAM: inactive; M1 antag: inactive; CHRM5 antagonist: inactive

How did Cc1cccc(S(=O)Cc2ccc(C(=O)N3CCN(C(=O)c4ccco4)CC3)o2)c1 (centres undefined) do in these assays?
CHRM5 agonist: inactive; CHRM1 PAM: inactive; M1 ag: inactive; CHRM5 PAM: 22.2; M1 antag: inactive; CHRM5 antagonist: inactive

Results for CCOc1ccc(CCNC(=O)COC(=O)c2[nH]c(C)c(C(C)=O)c2C)cc1OCC ?
CHRM5 agonist: inactive; CHRM1 PAM: inactive; M1 ag: inactive; CHRM5 PAM: inactive; M1 antag: inactive; CHRM5 antagonist: inactive

What do the screens show for `CC1(C)CC(=O)C=C(c2cccc(OC(=O)c3ccc(Br)cc3)c2)C1=O`?
CHRM5 agonist: inactive; CHRM1 PAM: inactive; M1 ag: inactive; CHRM5 PAM: inactive; M1 antag: inactive; CHRM5 antagonist: inactive

Results for CCOC(=O)N1CCC(N2CCCC(C(=O)c3cccc(OC)c3)C2)CC1 (centres undefined) ?
CHRM5 agonist: inactive; CHRM1 PAM: inactive; M1 ag: inactive; CHRM5 PAM: inactive; M1 antag: 53.9; CHRM5 antagonist: inactive

How did O=C(CN1CCCC1c1ccc2c(c1)OCCO2)NC(=O)Nc1ccccc1 (centres undefined) do in these assays?
CHRM5 agonist: inactive; CHRM1 PAM: inactive; M1 ag: inactive; CHRM5 PAM: inactive; M1 antag: inactive; CHRM5 antagonist: inactive

Results for COc1cc(C(=O)Nc2cccc(C(C)=O)c2)cc(OC)c1OC ?
CHRM5 agonist: inactive; CHRM1 PAM: inactive; M1 ag: inactive; CHRM5 PAM: inactive; M1 antag: inactive; CHRM5 antagonist: inactive

How did CN(C)CC#CCOC(c1ccccc1)c1ccccc1 do in these assays?
CHRM5 agonist: inactive; CHRM1 PAM: inactive; M1 ag: inactive; CHRM5 PAM: inactive; M1 antag: 80; CHRM5 antagonist: inactive

Results for Cc1ccc(S(=O)(=O)N2CCN(C(=O)C(O)c3ccccc3)CC2)cc1 (centres undefined) ?
CHRM5 agonist: inactive; CHRM5 PAM: inactive; CHRM5 antagonist: inactive

Screening results deposited in PubChem by The Scripps Research Institute Molecular Screening Center.
